This note sets out measurements from ChEMBL document CHEMBL3286371, “wALADin benzimidazoles differentially modulate the function of porphobilinogen synthase orthologs” (J Med Chem, 2014).

By IC50 is commonly meant the concentration that inhibits the measured activity by half. A low value points to inhibition by little substance.

The structures appear in SMILES notation. Calls of active or inactive are those of the source. No cut-off for these calls is given here.

Assay [1] addresses Delta-aminolevulinic acid dehydratase (Pseudomonas aeruginosa (strain ATCC 15692 / PAO1 / 1C / PRS 101 / LMG12228)) (UniProt Q59643). Put plainly: Inhibition of Pseudomonas aeruginosa PAO1 recombinant PBGS using 0.2 mM 5-ALA as substrate at 50 to 200 uM at pH 7.5 in presence of KCl by buffer scan assay.
Assay [2] has as its target T1, Delta-aminolevulinic acid dehydratase (Escherichia coli (strain K12)) (UniProt P0ACB2).
T1 sequence (whole entry): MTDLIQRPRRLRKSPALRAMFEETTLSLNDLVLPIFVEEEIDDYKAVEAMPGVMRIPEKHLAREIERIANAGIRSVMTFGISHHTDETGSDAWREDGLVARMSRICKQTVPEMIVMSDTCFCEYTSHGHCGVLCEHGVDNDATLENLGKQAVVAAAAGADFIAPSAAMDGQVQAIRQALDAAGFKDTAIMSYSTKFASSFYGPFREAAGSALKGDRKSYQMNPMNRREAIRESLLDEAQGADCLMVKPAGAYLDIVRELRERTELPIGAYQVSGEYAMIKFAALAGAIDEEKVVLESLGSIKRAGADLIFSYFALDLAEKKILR
Put plainly: Inhibition of Escherichia coli recombinant PBGS using 5-ALA as substrate at 50 to 200 uM at pH 7 to 8.5 by buffer scan assay in presence of KCl.

Assay [3] deals with Delta-aminolevulinic acid dehydratase (Yersinia enterocolitica W22703) (UniProt F4MUJ9). Put plainly: Inhibition of Yersinia enterocolitica recombinant PBGS expressed in Escherichia coli using 5-ALA as substrate at 50 to 200 uM at pH 7 to 8.5 by buffer scan assay.
Delta-aminolevulinic acid dehydratase (Yersinia enterocolitica W22703), sequence (F4MUJ9 as listed by the source): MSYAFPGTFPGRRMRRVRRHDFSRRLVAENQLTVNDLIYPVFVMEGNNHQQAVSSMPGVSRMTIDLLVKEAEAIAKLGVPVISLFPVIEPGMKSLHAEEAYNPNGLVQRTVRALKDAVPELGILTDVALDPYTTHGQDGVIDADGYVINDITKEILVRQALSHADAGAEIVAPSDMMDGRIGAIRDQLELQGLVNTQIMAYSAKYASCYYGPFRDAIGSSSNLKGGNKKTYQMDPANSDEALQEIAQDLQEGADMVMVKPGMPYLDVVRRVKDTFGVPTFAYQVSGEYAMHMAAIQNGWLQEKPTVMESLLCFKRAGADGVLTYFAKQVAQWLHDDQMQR
In assay [4] the target is Delta-aminolevulinic acid dehydratase (Pseudomonas aeruginosa (strain ATCC 15692 / PAO1 / 1C / PRS 101 / LMG12228)) (UniProt Q59643). Description: Stimulation of Pseudomonas aeruginosa PAO1 recombinant PBGS using 5 mM 5-ALA as substrate assessed as change in enzyme affinity for Mg2+ at 10 to 10000 uM at pH 8 by buffer scan assay in presence of MgCl2. In a few lines: (§1)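 Mg2+ or substrate response curves recorded with and without wALADin1; VMAX, KM and Mg2+ affinity derived from the fits.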
Delta-aminolevulinic acid dehydratase (Pseudomonas aeruginosa (strain ATCC 15692 / PAO1 / 1C / PRS 101 / LMG12228)), sequence (Q59643 whole entry): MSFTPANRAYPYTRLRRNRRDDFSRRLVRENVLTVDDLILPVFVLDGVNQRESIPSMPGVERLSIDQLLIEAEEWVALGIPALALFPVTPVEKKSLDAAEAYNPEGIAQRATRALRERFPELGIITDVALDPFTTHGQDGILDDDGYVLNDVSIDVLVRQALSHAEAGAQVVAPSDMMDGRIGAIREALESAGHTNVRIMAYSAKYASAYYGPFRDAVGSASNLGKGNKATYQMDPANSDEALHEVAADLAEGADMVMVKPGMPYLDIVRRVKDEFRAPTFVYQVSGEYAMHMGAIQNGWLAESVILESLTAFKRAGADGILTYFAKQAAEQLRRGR

The target is the same in assay [5]. Description: Binding affinity to Pseudomonas aeruginosa PAO1 recombinant PBGS at 100 to 500 uM by thermal shift assay.
Assay [6] shares this target. Description: Stimulation of Pseudomonas aeruginosa PAO1 recombinant PBGS using 5 mM 5-ALA as substrate assessed as effect on Km at 50 to 200 uM at pH 8 by Michaelis-Menten plot analysis in presence of MgCl2. In a few lines: as §1
Assay [7] shares this target. Put plainly: Inhibition of Pseudomonas aeruginosa PAO1 recombinant PBGS using 0.2 mM 5-ALA as substrate assessed as reduction in Vmax at 50 to 200 uM at pH 7.5 by Michaelis-Menten plot analysis in presence of MgCl2. In a few lines: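 PaPBGS under "standard inhibitory" conditions (100 mM Tris-HCl pH 7.5, 1 mM MgCl2, no KCl). 5-ALA varied for substrate-response curves at several wALADin1 levels; KM and VMAX derived from the fits. Incubation at 36 °C.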

Assay [8] shares this target. Put plainly: Inhibition of Pseudomonas aeruginosa PAO1 recombinant PBGS assessed as inhibition of octamer-inducing effect of Mg2+ by nondenaturing PAGE analysis. In a few lines: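 PaPBGS (3 μg) preincubated 20 min at 37 °C in assay buffer with 1 mM Mg2+, 100 mM K+ and wALADin1, no 5-ALA. Run on 7.5% nondenaturing PAGE at 4 °C for 15–20 h. Coomassie for oligomer state; in-gel activity with 500 μM 5-ALA stained with Ehrlich's reagent.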

Assay [9] has the same target. Put plainly: Stimulation of Pseudomonas aeruginosa PAO1 recombinant PBGS using 5-ALA as substrate at 10 to 1000 uM at pH 8 in presence of MgCl2 and KCl.
For assay [10], the target named is Delta-aminolevulinic acid dehydratase (Yersinia enterocolitica W22703) (UniProt F4MUJ9). Description: Stimulation of Yersinia enterocolitica recombinant PBGS expressed in Escherichia coli using 5-ALA as substrate at 10 to 1000 uM at pH 8 in presence of 0.1 to 10000 uM MgCl2.
Assay [11] concerns the target T1, Delta-aminolevulinic acid dehydratase (Escherichia coli (strain K12)). Put plainly: Stimulation of Escherichia coli recombinant PBGS using 5-ALA as substrate at 10 to 1000 uM at pH 8 in presence of 0.1 to 10000 uM MgCl2.
Assay [12] deals with T2, Delta-aminolevulinic acid dehydratase (Wolbachia sp. subsp. Brugia malayi (strain TRS), UniProt Q5GSR3).
T2 sequence (Q5GSR3 whole entry): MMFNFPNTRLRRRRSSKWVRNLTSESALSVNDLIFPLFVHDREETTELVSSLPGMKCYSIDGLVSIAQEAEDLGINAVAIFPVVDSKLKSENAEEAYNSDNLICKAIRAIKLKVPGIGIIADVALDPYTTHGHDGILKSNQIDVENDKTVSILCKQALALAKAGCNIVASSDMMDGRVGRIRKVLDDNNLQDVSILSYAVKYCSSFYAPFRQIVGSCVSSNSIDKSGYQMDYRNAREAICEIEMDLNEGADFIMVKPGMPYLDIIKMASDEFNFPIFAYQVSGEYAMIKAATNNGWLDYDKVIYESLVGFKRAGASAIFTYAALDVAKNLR
Description: Inhibition of C-terminal His-tagged Wolbachia PBGS using 5-ALA as substrate.

The target of assay [13] is T3, Delta-aminolevulinic acid dehydratase, chloroplastic (Pisum sativum) (UniProt P30124).
T3 sequence (whole entry): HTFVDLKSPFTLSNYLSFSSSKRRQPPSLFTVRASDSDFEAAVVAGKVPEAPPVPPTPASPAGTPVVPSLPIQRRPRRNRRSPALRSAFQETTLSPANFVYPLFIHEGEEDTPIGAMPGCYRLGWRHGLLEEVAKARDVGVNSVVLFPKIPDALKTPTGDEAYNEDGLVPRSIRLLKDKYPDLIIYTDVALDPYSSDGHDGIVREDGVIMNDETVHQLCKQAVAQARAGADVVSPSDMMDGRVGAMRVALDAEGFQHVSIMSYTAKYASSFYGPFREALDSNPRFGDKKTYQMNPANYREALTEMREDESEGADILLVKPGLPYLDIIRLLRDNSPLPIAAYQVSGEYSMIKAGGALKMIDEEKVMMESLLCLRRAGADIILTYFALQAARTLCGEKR
Description: Competitive inhibition of Pisum sativum PBGS using 5-ALA as substrate at 6.25 to 100 uM. The settings on record: Lathyrus oleraceus.

The target in assay [14] is T3, Delta-aminolevulinic acid dehydratase, chloroplastic (Pisum sativum). Put plainly: Partial competitive inhibition of Pisum sativum PBGS using 5-ALA as substrate at 6.25 to 100 uM in presence of MgCl2. The following applies: Lathyrus oleraceus.
Assay [15] deals with Delta-aminolevulinic acid dehydratase (Pseudomonas aeruginosa (strain ATCC 15692 / PAO1 / 1C / PRS 101 / LMG12228)) (UniProt Q59643). Put plainly: Stimulation of Pseudomonas aeruginosa PAO1 recombinant PBGS using 5-ALA as substrate relative to control. In a few lines:
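His-tagged PaPBGS at 150 nM subunit in 100 mM Tris-HCl pH 8.0 with 1 mM MgCl2, 100 mM KCl and 0.2 mM 5-ALA, 10 min at 36 °C, with turnover at most 30%. Porphobilinogen read with Ehrlich's reagent. Activity normalized to 6.7% DMSO control as 100%. EC50 from variable-slope agonist fit.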

The target of assay [16] is T4, Delta-aminolevulinic acid dehydratase (Wolbachia sp. subsp. Brugia malayi (strain TRS)) (UniProt Q5GSR3).
T4 sequence (whole entry): T2 sequence (Q5GSR3 whole entry)
The settings on record: 25 to 2500 uM.

On to `O=C(O)c1ccc2c(c1)nc(CCNC(=O)c1cccs1)n2Cc1cccc(C(F)(F)F)c1`, for which the inhibition result in assay [1], in assay [2], in [3], in [7], in [13] and in [14] was “Active” each time. For the same compound, the inhibition result in assay [16] is “Active”. The outcome in assay [4], in assay [5], in [9], in assay [10] and in [11] was Active. For the same compound, the outcome in [6] was inactive. Further, the inhibition entry in assay [8] is “Dose-dependent effect”. The IC50 in [12] stood at 11.1 µM. The Smax in assay [15] came to 123%.
